These results are taken from ChEMBL document CHEMBL1145010, “Stereoselective synthesis of beta-lactams with polyaromatic imines: entry to new and novel anticancer agents” (2003).

For one test, the system named is PC-3. The test can be described thus: In Vitro cytotoxicity against human cancer cell line, PC-3. Type of test: functional. Put shortly:
(§1)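 MTT cytotoxicity assay across a panel of nine human cancer cell lines, run in the institutional Pharmacology and Analytic Core Laboratory by a previously described protocol. Cisplatin and a diamide were included as reference controls. Activity above 20 μM/mL was regarded as not significant.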

The next test deals with OVCAR. The test can be described thus: In Vitro cytotoxicity against human cancer cell line, OVCAR. In kind it is functional. Put shortly:
as §1

Test [1] is described as follows: (§2) In Vitro cytotoxicity against human cancer cell line, BRO. Type of test: functional, Cancer cell lines. Put shortly: as §1
Another test concerns MCF7. The test can be described thus: In Vitro cytotoxicity against human cancer cell line, MCF-7. In kind it is functional. Put shortly:
as §1

Test [2] can be described thus: (§3) In Vitro cytotoxicity against human cancer cell line, MDA-213. Type of test: functional, Cancer cell lines. Put shortly:
as §1

Another test deals with HL-60. The test can be described thus: In Vitro cytotoxicity against human cancer cell line, HL-60. In kind it is functional. Put shortly:
as §1

The nature of test [3]: (§4) In Vitro cytotoxicity against human cancer cell line, SKOV. Type of test: functional, Cancer cell lines. Put shortly:
as §1

The subject of a further test is HT-29. The test can be described thus: In Vitro cytotoxicity against human cancer cell line, HT-29. Type of test: functional. Put shortly:
as §1

The next test concerns K562. The test can be described thus: In Vitro cytotoxicity against human cancer cell line, K-562. Type of test: functional. Put shortly:
as §1

Test [4] relates to Cancer cell lines. The description is as §2. Type of test: functional. Put shortly:
as §1

Test [5] relates to Cancer cell lines. The test is described as §3. Type of test: functional. Put shortly: as §1
Test [6] has as its system Cancer cell lines. The description is as §4. Type of test: functional. Put shortly: as §1

With `CC(=O)OC1C(=O)N(c2cccc3cc4ccccc4cc23)[C@@H]1c1ccccc1` (stereo not given in full), the Cytotoxicity (with PC-3; in the test on OVCAR; in test [1]; in the test with MCF7; in [2]; with HL-60) was more than 20 µM in each case. Moreover, the Cytotoxicity (in test [3]; in the test on HT-29; with K562) was more than 20 µM throughout.

As for `CC(=O)OC1C(=O)N(c2cc3c4ccccc4ccc3c3ccccc23)[C@H]1c1ccccn1` (stereo not given in full), the Cytotoxicity in [1] turned out to be 11 µM; in the test with MCF7 it was 14.93 µM; in [2], 14.46 µM; in the test on HL-60, 2.5 µM; in test [3] it was 9 µM; in the test on HT-29 it was 15.9 µM. Moreover, in the test on K562, the Cytotoxicity stood at 2.5 µM.

In the case of `CC(=O)OC1C(=O)N(c2ccccc2)C1c1cc2c3ccccc3ccc2c2ccccc12` (stereo not given), the Cytotoxicity (in the test on PC-3; in the test with OVCAR; in test [1]; in the test with MCF7; in test [2]; with HL-60) was more than 20 µM throughout. Besides, the Cytotoxicity (in test [3]; with HT-29; with K562) was more than 20 µM throughout.

Consider `CC(=O)OC1C(=O)N(c2ccc3ccc4cccc5ccc2c3c45)[C@H]1c1ccccc1` (stereo not given in full), for which the Cytotoxicity (in the test on PC-3; in the test with OVCAR; in test [1]; in the test with MCF7; in test [2]; with HL-60) was more than 20 µM throughout. For the same compound, the Cytotoxicity (in test [3]; in the test with HT-29; with K562) was more than 20 µM each time.

Consider `CC(=O)OC1C(=O)N(c2cc3ccccc3c3ccccc23)[C@H]1c1ccccc1` (stereo not given in full), for which the Cytotoxicity in the test with PC-3 came out at 9.3 µM; in the test on OVCAR, 18 µM; in test [1] it was 10.48 µM; in the test on MCF7, 10.09 µM; in test [2] it was 12.49 µM; in the test on HL-60 it was 5.21 µM. Besides, the Cytotoxicity is 18 µM in [3], 10.49 µM in the test with HT-29 and 4 µM in the test with K562.

In the case of `CN1CCN(C(=O)CCC(=O)Nc2cc3c4ccccc4ccc3c3ccccc23)CC1`, the Cytotoxicity turned out to be 27.29 µM with PC-3; 18.11 µM in the test on OVCAR; 33.64 µM in test [1]; 40 µM with MCF7; 12.23 µM in [2]; 9.41 µM in the test on HL-60. The Cytotoxicity in [3] is 11.05 µM; with HT-29 it was 16.7 µM; with K562, 12.7 µM.

As for `CC(=O)OC1C(=O)N(c2cc3c4ccccc4ccc3c3ccccc23)[C@H]1c1ccccc1` (stereo not given in full), the Cytotoxicity with PC-3 is 16.32 µM; with OVCAR it was 4.17 µM; in [1], 10.84 µM; in the test with MCF7, 9.81 µM; in [2], 11.98 µM; in the test on HL-60, 3.64 µM. For the same compound, the Cytotoxicity in test [3] worked out at 6.88 µM; in the test with HT-29, 5.66 µM; with K562 it was 4.33 µM.

Take `CC(=O)OC1C(=O)N(c2cccc3cc4c(cc23)Cc2cc3ccccc3cc2-4)[C@H]1c1ccccc1` (stereo not given in full): the Cytotoxicity (in the test on PC-3; in the test with OVCAR; in test [1]; with MCF7; in test [2]; in the test with HL-60) was more than 20 µM each time. In addition, the Cytotoxicity (in [3]; in the test on HT-29; in the test with K562) was more than 20 µM throughout.

On to `O=C1c2ccccc2C(=O)N1C1C(=O)N(c2cc3c4ccccc4ccc3c3ccccc23)[C@H]1c1ccccc1` (stereo not given in full), for which the Cytotoxicity (in the test with PC-3; in the test on OVCAR; in test [1]; in the test with MCF7; in test [2]; in the test with HL-60) was more than 20 µM throughout. Further, the Cytotoxicity (in test [3]; in the test with HT-29; with K562) was more than 20 µM in each case.

Regarding CISPLATIN, the Cytotoxicity worked out at 4.66 µM in the test on PC-3; 3.99 µM in the test on OVCAR; 7.66 µM in the test on Cancer cell lines [4]; 10.1 µM in the test on MCF7; 12.3 µM in the test with Cancer cell lines [5]; 1.66 µM with HL-60. In addition, the Cytotoxicity amounted to 5.99 µM in the test with Cancer cell lines [6], 17 µM with HT-29 and 2.33 µM with K562.

On to `O=C1C(Oc2ccccc2)[C@H](c2ccccc2)N1c1cc2c3ccccc3ccc2c2ccccc12` (stereo not given in full), for which the Cytotoxicity (in the test on PC-3; in the test on OVCAR; in [1]; in the test on MCF7; in test [2]; with HL-60) was more than 20 µM throughout. Moreover, the Cytotoxicity (in test [3]; in the test with HT-29; in the test on K562) was more than 20 µM in each case.

In the case of `CC(=O)OC1C(=O)N(c2cccc3ccccc23)[C@@H]1c1ccccc1` (stereo not given in full), the Cytotoxicity (in the test on PC-3; in the test on OVCAR; in test [1]; with MCF7; in test [2]; in the test on HL-60) was more than 20 µM throughout. Also, the Cytotoxicity (in [3]; in the test with HT-29; with K562) was more than 20 µM in each case.

As for `O=C1C(Oc2ccccc2)[C@H](c2ccccc2)N1c1cc2ccccc2c2ccccc12` (stereo not given in full), the Cytotoxicity (with PC-3; with OVCAR; in test [1]; in the test with MCF7; in test [2]; in the test on HL-60) was more than 20 µM each time. Further, the Cytotoxicity (in test [3]; in the test with HT-29; in the test with K562) was more than 20 µM in each case.
